# PREPL inh: inhibitors of human prolyl oligopeptidase-like enzyme PREPL. Q4J6C6. recombinant PREPL, fluorescence polarization activity-based probe. inhibition, % at 5.96 µM. 0.68% of 320,000 active. AID 2751;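 also: 0% = enzyme with DMSO and 100% = wells lacking enzyme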
# Apaf-1 inh: blocks human Apaf-1 apoptosome activity; reconstituted apoptosome caspase-3 activity, DEVD-Rh110 fluorescence; inhibition, % at 20 µM; 0.71% of 330,000 active; AID 489030; active = inhibition of at least 40% at 20 µM;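 also: plate controls were DMSO wells for no effect and DEVD-CHO caspase inhibitor wells for full effect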
#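 Material: cell-free apoptosome with Apaf-1, procaspase-3 and caspase-9; Buffer or medium: Hepes pH 7.5 with detergent and BSA; Reagent: cytochrome c trigger plus (Z-DEVD)2-Rh110 caspase-3 substrate; Times: compound with Apaf-1, dATP, procaspase-3 30 min, then 50 min reaction, room temperature; Technique: Rh110 fluorescence intensity.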
# UCH37 DUB inh: blocks the human deubiquitinase UCH37 | Q9Y5K5 | purified proteasome/UCH37, Ub-AMC cleavage fluorescence | inhibition, % (no concentration beside the values) | 0.33% of 330,000 active | AID 588478;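 active = mean inhibition over replicate wells above about 20%, limit read from the data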;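 also: 0% = compound-free wells with enzyme and 100% = wells lacking proteasome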
# Target sequence (Q9Y5K5 whole entry, looked up): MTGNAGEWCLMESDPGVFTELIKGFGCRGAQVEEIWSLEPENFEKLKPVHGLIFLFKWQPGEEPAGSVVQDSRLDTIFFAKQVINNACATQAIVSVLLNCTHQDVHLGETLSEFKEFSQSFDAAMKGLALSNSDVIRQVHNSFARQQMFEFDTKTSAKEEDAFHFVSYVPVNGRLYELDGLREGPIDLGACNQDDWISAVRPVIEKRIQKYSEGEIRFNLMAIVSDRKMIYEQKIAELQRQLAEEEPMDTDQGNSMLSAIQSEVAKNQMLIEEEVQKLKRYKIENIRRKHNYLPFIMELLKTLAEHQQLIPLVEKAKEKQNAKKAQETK
#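 Material: Human UCH37 enzyme supplied as purified proteasome complex | Schedule: 30 min preincubation with enzyme, 25 min cleavage at room temperature | Detection: AMC fluorescence 355/460 nm | Measure: % inhibition of Ub-AMC cleavage fluorescence | Controls: Wells without proteasome as full block, compound-free enzyme plus substrate as uninhibited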
# UBC13 polyUb: blocks human UBC13 polyubiquitin chain formation | P61088 | TR-FRET | inhibition, % at 20 µM | 0.47% of 330,000 active; in the data active = inhibition above about 45%, passing the limit was not always enough
# Target sequence (P61088 whole entry, looked up): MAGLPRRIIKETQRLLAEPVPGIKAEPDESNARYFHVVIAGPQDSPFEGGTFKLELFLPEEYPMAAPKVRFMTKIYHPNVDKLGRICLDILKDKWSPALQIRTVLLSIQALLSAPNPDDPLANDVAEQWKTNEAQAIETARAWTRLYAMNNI
# PREPL confirm: human PREPL inhibition, confirmation | 67% of 2,000 active | recombinant PREPL, fluorescence polarization activity probe | shares compounds with PREPL inh | inhibition, % at 5.96 µM;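 also: 0% = protein with DMSO and 100% = wells lacking protein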
# Starred values were filed as active, the others as inactive; i = inactive; . = not tested or not shown; + = active, no number. Shown are actives, neighbours in structure and some others; about 1.5% of the full set was active somewhere. Rule as the data show it, unless noted: active = inhibition above about 43%; inactive = the rest.
SMILES,PREPL inh,Apaf-1 inh,UCH37 DUB inh,UBC13 polyUb,PREPL confirm
Cn1c(C(=O)NCCN2CCN(Cc3ccccc3)CC2)cc2c(=O)n(C)c3ccccc3c21,-31,12,-1,23,.
O=C(NN=Cc1ccc(Sc2ccccn2)o1)c1cccc([N+](=O)[O-])c1,.,.,3,.,.
Cc1cccc(OCC(=O)Nc2ccc(N3CCN(C(=O)c4ccco4)CC3)cc2)c1C,48*,19,2,-4,47*
CC(C)Cn1cc(C(=O)N2CCN(c3ccccn3)CC2)c2c3ccccc3n(C)c2c1=O,51*,1,-45,19,43
O=S1(=O)N=C(Nc2ccc(N3CCOCC3)cc2)c2ccccc21,10,-20,9,5,.
CCOC(=O)c1ccc(NC(=O)c2nc[nH]c2C(=O)N[C@@H](CC(C)C)C(=O)OC(C)(C)C)cc1,-12,12,0,-6,.
CC(C)(C)c1ccc(OCCC(=O)Nc2ccc(N3CCOCC3)cc2N2CCOCC2)cc1,49*,37,2,2,42
Cc1ccc(S(=O)(=O)c2cc(OC(=O)c3ccco3)ccc2OC(=O)c2ccco2)cc1,86*,9,2,-10,77*
CCOC(=O)c1c(N=CN(C)C)sc(C=NNc2ccccc2)c1-c1ccc(Cl)cc1,.,.,-1,.,.
COc1ccc(CCNC(=O)CC(C)=NNC(=O)c2cnccn2)cc1,.,.,1,.,.
Nc1nc(-c2ccccc2)c(N=Nc2ccccc2Cl)s1,61*,28,14,-197,62*
CN(C)c1ccc(/C=C/c2cc[n+](C)cc2)cc1,-78,-4,17,i,.
Clc1ccc(CNc2ccc(N3CCN(Cc4ccccc4)CC3)cc2)cc1,48*,8,5,0,49*
CCN(CCN(C)C)C(=O)C1CCN(S(=O)(=O)c2c(C)noc2/C=C/c2ccccc2F)CC1,44*,22,5,4,42
COc1ccc2oc(=NO)c(C(=O)Nc3ccccc3OC)cc2c1,.,.,4,.,.
CCC(c1nnnn1Cc1cccs1)N1CCN(c2nc3ccccc3s2)CC1 (stereo not drawn),20,18,0,-1,.
Cc1[nH]c2ccccc2c1C(c1ccncc1)N1CCN(c2ccccn2)CC1 (stereo not drawn),+,13,.,-2,13
Cc1ccccc1NC(=O)C(C#N)Cc1cccnc1 (stereo not drawn),70*,-15,-1,4,1
CCC(C)Sc1ccc(-c2nc3cc(C)ccn3c2NC2CCCCC2)cc1 (stereo not drawn),17,28,-208,38,.
COc1ccc(-c2cnnc(N/N=C/c3ccc(O)c(O)c3)n2)cc1,73*,1,.,-16,37
CCOc1cc(/C=N/N=C2/NC(=O)C(CC(=O)O)S2)ccc1OCc1ccc(Cl)cc1Cl (stereo not drawn),49*,25,.,-24,64*
Cc1cc2cc(CNC(=O)c3ccc(Br)o3)ccc2[nH]1,53*,28,7,-11,24
CC1CC(C)CN(C(=O)c2ccc3c(c2NCCO)C(=O)c2ccccc2C3=O)C1 (stereo not drawn),56*,24,6,-263,58*
Cc1snc(S(=O)(=O)C(C#N)=NNc2ccccc2)c1C#N,.,.,7,.,.
C#CCOCCOCCOCCNc1nc(N2CCN(C(=O)CCCCCCCCCCNC(=O)[C@H](CO)n3cc(CCCSC)nn3)CC2)nc(N2CCN(C(=O)CCCCCCCCCCNC(=O)[C@@H]([C@H](C)O)n3cc(C)nn3)CC2)n1,8,32,.,11,.
SMILES,PREPL inh,Apaf-1 inh,UCH37 DUB inh,UBC13 polyUb,PREPL confirm
COc1ccc(-c2cn(Cc3ccc4c(c3)C(=O)c3ccccc3C4=O)nn2)cc1,48*,1,1,-6,37
O=C(C[C@@H]1C/C=C\C[C@@H](Cc2ccc(F)cc2)C(=O)OC[C@H]2CCCN2C1=O)N[C@H](CO)Cc1ccccc1,45*,14,-1,2,47*
Nc1nonc1C(=O)NN=Cc1ccc(Br)o1,.,.,12,.,.
Cc1cc(N2CCN(C)CC2)nc2ccc(NC(=O)CCC(=O)N3CCN(c4ccc([N+](=O)[O-])cc4)CC3)cc12,66*,9,7,-15,60*
Nc1cc([N+](=O)[O-])cc2oc(-c3ccccc3)cc12,53*,17,2,-146,54*
CCO[C@H]1OC(C(=O)N2CCN(Cc3ccc4c(c3)OCO4)CC2)=C[C@@H](c2ccc3c(c2)OCO3)[C@@H]1CCCO,49*,9,4,8,43
Cc1cc(C)n(CC(=O)NN=Cc2ccco2)n1,.,.,-1,.,.
CC1=NN(c2ccccc2)C(=O)/C1=C/N(C)C,9,-14,6,1,.
COc1ccc(CNn2c(-c3cccc(C)c3)nc3ccccc3c2=O)cc1OC,7,7,0,-7,.
C=CCn1c(SCc2ccccc2Cl)nnc1-c1sc2nc(C)cc(C)c2c1N,47*,17,-139,3,42
Cc1c(CCOC(=O)c2cccc([N+](=O)[O-])c2)sc[n+]1CC(=O)c1ccccc1,51*,8,1,11,21
O=[N+]([O-])c1ccc(C=Nn2c(-c3ccccc3)n[nH]c2=S)cc1,.,.,4,.,.
CNC(=S)N1N=C(c2ccc(C)cc2)CC1c1ccc(N(C)C)cc1 (stereo not drawn),51*,22,-1,18,57*
O=C(COC(=O)c1cccc(S(=O)(=O)N2CCOCC2)c1)Nc1ccc2c(c1)OCO2,1,7,0,6,.
O=C(C1=C[C@@H](c2ccccc2)C[C@@H](OCc2ccc(CO)cc2)O1)N1CCN(Cc2ccc3c(c2)OCO3)CC1,51*,21,-1,15,56*
CCCn1c(=C(C#N)C#N)sc(=C2C=Cc3ccccc3N2CC)c1=O,.,.,1,.,.
COc1ccccc1NC(=O)Nc1nc(CC(=O)Nc2ccc(N(C)C)cc2)cs1,47*,22,4,4,43*
O=C(CCN1CCCCCC1)Nc1ccc2c(c1)OCCO2,45*,8,1,2,12
Cc1ccc(Nc2c(-c3ccccn3)nc3cc(C)ccn23)cc1,74*,-10,-4,42,58*
CC(=O)NC(c1ccc(C)cc1)c1cc(Cl)c2cccnc2c1O (stereo not drawn),.,-3,.,-8,.
O=C(c1ccc(S(=O)(=O)NCc2ccco2)cc1)N1CCCC1,5,-8,2,-1,.
Cc1ccc(NC(=O)CC2SC(=Nc3nccs3)N(C)C2=O)cc1C (stereo not drawn),.,.,2,.,.
C/C(C=NNC(=O)c1ccncc1)=C/c1ccc(C(C)C)cc1,.,.,3,.,.
O=C(O)c1ccc(C=NNC(=O)c2ccc(CN3c4cccc5cccc(c45)S3(=O)=O)cc2)cc1,.,.,-91,.,.
CCN(CC)c1ccc(C(=O)NN=C(C)c2cccnc2)cc1,.,.,17,.,.
SMILES,PREPL inh,Apaf-1 inh,UCH37 DUB inh,UBC13 polyUb,PREPL confirm
COc1ccc(CCN=Cc2c(C)[nH]n(-c3ccc([N+](=O)[O-])cc3)c2=O)cc1OC,-1,-3,5,8,.
N#Cc1c(Nc2ccccc2)sc(C(=O)c2ccccc2)c1N,46*,19,3,0,42
CCN(CC)c1ccc(N)cc1,64*,38,.,-39,39
CCCCC/C(C=NNc1ccc(S(=O)(=O)N2CCOCC2)cc1[N+](=O)[O-])=C\c1ccccc1,.,.,13,.,.
O=C(CSc1nc2ccc(NC(=O)c3ccccc3C(=O)O)cc2s1)Nc1ccc(F)c([N+](=O)[O-])c1,51*,15,3,-10,14
O=C(CC=NOCc1ccc(F)cc1Cl)c1cnc(-c2ccccc2)s1,.,.,0,.,.
Cc1ccc(CNC(=O)c2ccc(Br)o2)cc1,-15,-5,1,-2,.
COCCn1nnnc1C(c1cccs1)N1CCN(c2cc(C)ccc2C)CC1 (stereo not drawn),-7,20,1,-5,.

# Bioassay records from PubChem BioAssay.
